By inhibition is commonly meant the drop in the measured response relative to a control, in per cent. The IC50 is the concentration at which inhibition is half-maximal.

The source made the active and inactive calls. No cut-off for these calls is given here.

NAD-dependent protein deacylase sirtuin-6 (Homo sapiens), sequence (Q8N6T7 whole entry): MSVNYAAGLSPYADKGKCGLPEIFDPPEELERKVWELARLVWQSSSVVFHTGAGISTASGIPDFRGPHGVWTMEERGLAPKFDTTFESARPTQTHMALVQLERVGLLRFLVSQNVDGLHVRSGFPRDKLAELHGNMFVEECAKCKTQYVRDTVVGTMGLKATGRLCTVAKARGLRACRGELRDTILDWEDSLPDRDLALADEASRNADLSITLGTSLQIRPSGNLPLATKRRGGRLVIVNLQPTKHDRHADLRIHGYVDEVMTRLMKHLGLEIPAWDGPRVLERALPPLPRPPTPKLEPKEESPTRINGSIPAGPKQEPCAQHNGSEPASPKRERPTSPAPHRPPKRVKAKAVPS
NAD-dependent protein deacylase sirtuin-5, mitochondrial (Homo sapiens), sequence (Q9NXA8 37-310 limits assumed): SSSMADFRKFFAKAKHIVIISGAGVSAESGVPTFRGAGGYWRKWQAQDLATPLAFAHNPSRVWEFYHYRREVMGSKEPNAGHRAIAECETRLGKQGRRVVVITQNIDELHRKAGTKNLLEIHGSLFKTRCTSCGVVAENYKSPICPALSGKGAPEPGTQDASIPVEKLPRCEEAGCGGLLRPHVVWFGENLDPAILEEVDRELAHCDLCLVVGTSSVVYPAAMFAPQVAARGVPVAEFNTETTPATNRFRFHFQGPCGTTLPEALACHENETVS

In one assay the target is T1, NAD-dependent protein deacetylase sirtuin-2 (Homo sapiens) (UniProt Q8IXJ6).
T1 sequence (whole entry): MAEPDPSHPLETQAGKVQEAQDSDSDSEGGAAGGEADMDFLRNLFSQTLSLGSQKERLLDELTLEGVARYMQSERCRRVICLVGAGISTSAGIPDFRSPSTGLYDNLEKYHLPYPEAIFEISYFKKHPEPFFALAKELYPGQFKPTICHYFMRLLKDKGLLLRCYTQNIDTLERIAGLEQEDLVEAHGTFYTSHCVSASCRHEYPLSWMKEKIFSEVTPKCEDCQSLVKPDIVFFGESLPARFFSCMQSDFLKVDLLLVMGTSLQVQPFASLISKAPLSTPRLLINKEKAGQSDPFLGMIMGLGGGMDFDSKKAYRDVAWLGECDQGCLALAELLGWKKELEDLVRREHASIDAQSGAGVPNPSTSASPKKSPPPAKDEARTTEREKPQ
Description: Inhibition of recombinant SIRT2 (unknown origin) using ETDK(Ca)AMC as substrate assessed as reduction in decanoylase activity at 10 uM after 2 hrs in presence of NAD+ by fluorescence assay relative to control. A digest of the protocol:
(§1)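 Fluorogenic sirtuin assay in 25 mM Tris–HCl pH 8.0, 150 mM NaCl, 10% glycerol. Enzyme at 0.1 μM with 10 μM substrate (RLIK(Ac)AMC or ETDK(Ca)AMC) and 400 μM NAD+, 2 h at 25 °C with shaking. Reaction stopped with a trypsin plus 4 mM nicotinamide solution, then 30 min more at 25 °C. Fluorescence read on a plate reader.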
On to `Cc1cc(C)nc(SCC(=O)Nc2ccc(Sc3ccsc3)cc2)n1`, for which the inhibition came to 18%.

On to `Cc1cc(C)nc(SCC(=O)Nc2ccc(Sc3ccc(C(F)(F)F)cc3)cc2)n1`, for which the inhibition is 18%.

On to `Cc1cc(C)nc(SCC(=O)Nc2ccc(Sc3ccc(OC(F)(F)F)cc3)cc2)n1`, for which the inhibition was 23%.

With `Cc1cc(C)nc(SCC(=O)Nc2ccc(Sc3cccnc3)cc2)n1`, the inhibition turned out to be 23%.

`Cc1cc(C)nc(SCC(=O)Nc2ccc(Sc3ccccc3)cc2)n1`: the inhibition is 38%.

Regarding `Cc1cc(C)nc(SCC(=O)Nc2cccc(COc3ccccc3)c2)n1`, the inhibition amounted to 32%.

For the compound `Cc1cc(C)nc(SCC(=O)Nc2ccc(Sc3cccc4ccccc34)cc2)n1`, the inhibition was determined as 42%.

Turning to `Cc1cc(C)nc(SCC(=O)Nc2ccc(Sc3cccc(C(F)(F)F)c3)cc2)n1`, the inhibition came out at 72%.

In the case of `Cc1cc(C)nc(SCC(=O)Nc2ccc(Sc3ccc4ccccc4c3)cc2)n1`, the inhibition was determined as 23%.

Another assay concerns the target T1, NAD-dependent protein deacetylase sirtuin-2 (Homo sapiens). Description: Inhibition of recombinant SIRT2 (unknown origin) using RLIK(Ac)AMC as substrate assessed as reduction in deacetylase activity at 10 uM after 2 hrs in presence of NAD+ by fluorescence assay relative to control. A digest of the protocol:
as §1
On to `Cc1cc(C)nc(SCC(=O)Nc2ccc(Sc3ccsc3)cc2)n1`, for which the inhibition was 50%.

For the compound `Cc1cc(C)nc(SCC(=O)Nc2ccc(Sc3ccc(C(F)(F)F)cc3)cc2)n1`, the inhibition is 28%.

As to `Cc1cc(C)nc(SCC(=O)Nc2ccc(Sc3ccc(OC(F)(F)F)cc3)cc2)n1`, the inhibition turned out to be 40%.

`Cc1cc(C)nc(SCC(=O)Nc2ccc(Sc3cccnc3)cc2)n1`: the inhibition came to 42%.

Consider `Cc1cc(C)nc(SCC(=O)Nc2ccc(Sc3ccccc3)cc2)n1`, for which the inhibition was determined as 70%.

Turning to `Cc1cc(C)nc(SCC(=O)Nc2cccc(COc3ccccc3)c2)n1`, the inhibition worked out at 53%.

On to `Cc1cc(C)nc(SCC(=O)Nc2ccc(Sc3cccc4ccccc34)cc2)n1`, for which the inhibition came to 42%.

For `Cc1cc(C)nc(SCC(=O)Nc2ccc(Sc3cccc(C(F)(F)F)c3)cc2)n1`, the inhibition worked out at 72%.

Regarding `Cc1cc(C)nc(SCC(=O)Nc2ccc(Sc3ccc4ccccc4c3)cc2)n1`, the inhibition amounted to 51%.

A further assay has the same target. Description: Inhibition of recombinant SIRT2 (unknown origin) using ETDK(Ca)AMC as substrate assessed as reduction in decanoylase activity at 100 uM after 2 hrs in presence of NAD+ by fluorescence assay relative to control. A digest of the protocol:
as §1
As to `Cc1cc(C)nc(SCC(=O)Nc2ccc(Sc3ccsc3)cc2)n1`, the inhibition was 58%.

For the compound `Cc1cc(C)nc(SCC(=O)Nc2ccc(Sc3ccc(C(F)(F)F)cc3)cc2)n1`, the inhibition turned out to be 42%.

For `Cc1cc(C)nc(SCC(=O)Nc2ccc(Sc3ccc(OC(F)(F)F)cc3)cc2)n1`, the inhibition was 63%.

On to `Cc1cc(C)nc(SCC(=O)Nc2ccc(Sc3cccnc3)cc2)n1`, for which the inhibition came out at 60%.

On to `Cc1cc(C)nc(SCC(=O)Nc2ccc(Sc3ccccc3)cc2)n1`, for which the inhibition is 53%.

`Cc1cc(C)nc(SCC(=O)Nc2ccc(Sc3cccc4ccccc34)cc2)n1`: the inhibition was found to be 58%.

In the case of `Cc1cc(C)nc(SCC(=O)Nc2ccc(Sc3cccc(C(F)(F)F)c3)cc2)n1`, the inhibition turned out to be 77%.

For the compound `Cc1cc(C)nc(SCC(=O)Nc2ccc(Sc3ccc4ccccc4c3)cc2)n1`, the inhibition came to 38%.

Another assay shares this target. The experiment in a line: Inhibition of recombinant SIRT2 (unknown origin) using RLIK(Ac)AMC as substrate assessed as reduction in deacetylase activity at 100 uM after 2 hrs in presence of NAD+ by fluorescence assay relative to control. A digest of the protocol: as §1
On to `Cc1cc(C)nc(SCC(=O)Nc2ccc(Sc3ccsc3)cc2)n1`, for which the inhibition worked out at 62%.

As to `Cc1cc(C)nc(SCC(=O)Nc2ccc(Sc3ccc(C(F)(F)F)cc3)cc2)n1`, the inhibition turned out to be 51%.

Take `Cc1cc(C)nc(SCC(=O)Nc2ccc(Sc3ccc(OC(F)(F)F)cc3)cc2)n1`: the inhibition is 60%.

Take `Cc1cc(C)nc(SCC(=O)Nc2ccc(Sc3cccnc3)cc2)n1`: the inhibition is 67%.

With `Cc1cc(C)nc(SCC(=O)Nc2ccc(Sc3ccccc3)cc2)n1`, the inhibition worked out at 80%.

`Cc1cc(C)nc(SCC(=O)Nc2cccc(COc3ccccc3)c2)n1`: the inhibition was found to be 76%.

For `Cc1cc(C)nc(SCC(=O)Nc2ccc(Sc3cccc4ccccc34)cc2)n1`, the inhibition was found to be 53%.

For the compound `Cc1cc(C)nc(SCC(=O)Nc2ccc(Sc3cccc(C(F)(F)F)c3)cc2)n1`, the inhibition turned out to be 82%.

In the case of `Cc1cc(C)nc(SCC(=O)Nc2ccc(Sc3ccc4ccccc4c3)cc2)n1`, the inhibition was 70%.

Another assay has as its target NAD-dependent protein deacylase sirtuin-5, mitochondrial (Homo sapiens) (UniProt Q9NXA8). Description: Inhibition of recombinant SIRT5 (unknown origin) using RLIK(Ac)AMC as substrate assessed as reduction in deacetylase activity after 2 hrs in presence of NAD+ by fluorescence assay. An outline of the steps:
as §1
As to `Cc1cc(C)nc(SCC(=O)Nc2ccc(Sc3cccc(C(F)(F)F)c3)cc2)n1`, the inhibition result was “inactive”.

A further assay has as its target T2, NAD-dependent protein deacetylase sirtuin-1 (Homo sapiens) (UniProt Q96EB6).
T2 sequence (whole entry): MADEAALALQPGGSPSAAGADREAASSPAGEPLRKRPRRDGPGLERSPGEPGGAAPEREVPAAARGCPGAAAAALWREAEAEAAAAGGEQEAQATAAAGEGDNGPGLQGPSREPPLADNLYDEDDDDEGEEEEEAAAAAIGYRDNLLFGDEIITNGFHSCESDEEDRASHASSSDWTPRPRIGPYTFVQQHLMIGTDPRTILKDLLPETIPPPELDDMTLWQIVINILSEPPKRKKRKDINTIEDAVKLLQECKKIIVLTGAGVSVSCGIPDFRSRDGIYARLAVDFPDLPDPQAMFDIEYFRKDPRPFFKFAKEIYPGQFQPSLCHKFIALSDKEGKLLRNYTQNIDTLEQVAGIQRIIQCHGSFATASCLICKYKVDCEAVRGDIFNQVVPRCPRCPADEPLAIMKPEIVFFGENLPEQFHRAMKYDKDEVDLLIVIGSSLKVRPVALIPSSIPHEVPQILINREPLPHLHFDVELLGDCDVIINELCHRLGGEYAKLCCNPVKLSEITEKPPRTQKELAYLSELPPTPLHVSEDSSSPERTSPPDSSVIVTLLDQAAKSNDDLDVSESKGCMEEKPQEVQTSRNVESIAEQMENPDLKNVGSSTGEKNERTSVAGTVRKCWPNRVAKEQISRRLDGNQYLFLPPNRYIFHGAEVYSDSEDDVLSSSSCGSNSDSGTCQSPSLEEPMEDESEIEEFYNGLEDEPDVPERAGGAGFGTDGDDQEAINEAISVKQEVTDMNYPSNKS
The experiment in a line: Inhibition of recombinant SIRT1 (unknown origin) using RLIK(Ac)AMC as substrate assessed as reduction in deacetylase activity after 2 hrs in presence of NAD+ by fluorescence assay. A digest of the protocol: as §1
Take `Cc1cc(C)nc(SCC(=O)Nc2ccc(Sc3cccc(C(F)(F)F)c3)cc2)n1`: the inhibition entry is “inactive”.

The next assay concerns the target T2, NAD-dependent protein deacetylase sirtuin-1 (Homo sapiens). Description: Inhibition of recombinant SIRT1 (unknown origin) using ETDK(Ca)AMC as substrate assessed as reduction in decanoylase activity after 2 hrs in presence of NAD+ by fluorescence assay. A digest of the protocol: as §1
For `Cc1cc(C)nc(SCC(=O)Nc2ccc(Sc3cccc(C(F)(F)F)c3)cc2)n1`, the inhibition result was “inactive”.

Another assay has as its target NAD-dependent protein deacylase sirtuin-6 (Homo sapiens) (UniProt Q8N6T7). The experiment in a line: Inhibition of recombinant SIRT6 (unknown origin) using RLIK(Ac)AMC as substrate assessed as reduction in deacetylase activity after 2 hrs in presence of NAD+ by fluorescence assay. An outline of the steps: as §1
As for `Cc1cc(C)nc(SCC(=O)Nc2ccc(Sc3cccc(C(F)(F)F)c3)cc2)n1`, the inhibition result was “inactive”.

The target in a further assay is T3, NAD-dependent protein deacetylase sirtuin-3, mitochondrial (Homo sapiens) (UniProt Q9NTG7).
T3 sequence (whole entry): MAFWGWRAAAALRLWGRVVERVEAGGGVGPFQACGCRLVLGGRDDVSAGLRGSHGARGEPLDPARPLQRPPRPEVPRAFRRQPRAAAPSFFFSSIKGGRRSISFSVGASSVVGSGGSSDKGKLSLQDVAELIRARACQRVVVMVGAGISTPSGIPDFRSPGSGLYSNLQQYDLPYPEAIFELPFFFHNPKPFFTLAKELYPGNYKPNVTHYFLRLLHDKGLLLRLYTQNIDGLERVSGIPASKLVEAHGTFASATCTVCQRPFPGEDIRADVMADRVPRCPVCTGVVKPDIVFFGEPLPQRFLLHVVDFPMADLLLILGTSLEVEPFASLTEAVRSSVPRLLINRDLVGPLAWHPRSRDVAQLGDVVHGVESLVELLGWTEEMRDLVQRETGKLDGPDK
The experiment in a line: Inhibition of recombinant SIRT3 (unknown origin) using ETDK(Ca)AMC as substrate assessed as reduction in decanoylase activity after 2 hrs in presence of NAD+ by fluorescence assay. An outline of the steps: as §1
For `Cc1cc(C)nc(SCC(=O)Nc2ccc(Sc3cccc(C(F)(F)F)c3)cc2)n1`, the inhibition result was “inactive”.

In another assay the target is T3, NAD-dependent protein deacetylase sirtuin-3, mitochondrial (Homo sapiens). Description: Inhibition of recombinant SIRT3 (unknown origin) using RLIK(Ac)AMC as substrate assessed as reduction in deacetylase activity after 2 hrs in presence of NAD+ by fluorescence assay. A digest of the protocol: as §1
`Cc1cc(C)nc(SCC(=O)Nc2ccc(Sc3cccc(C(F)(F)F)c3)cc2)n1`: the inhibition entry was “inactive”.

The next assay concerns the target T4, NAD-dependent protein deacetylase sirtuin-2 (Homo sapiens, UniProt Q8IXJ6).
T4 sequence (Q8IXJ6 whole entry): T1 sequence (whole entry)
The experiment in a line: Inhibition of recombinant SIRT2 (unknown origin) using RLIK(Ac)AMC as substrate assessed as reduction in deacetylase activity after 2 hrs in presence of NAD+ by fluorescence assay. A digest of the protocol:
as §1
`Cc1cc(C)nc(SCC(=O)Nc2ccc(Sc3ccccc3)cc2)n1`: the IC50 stood at 1320 nM.

Regarding `Cc1cc(C)nc(SCC(=O)Nc2ccc(Sc3cccc(C(F)(F)F)c3)cc2)n1`, the IC50 came to 850 nM.

The next assay addresses NAD-dependent protein deacylase sirtuin-6 (Homo sapiens) (UniProt Q8N6T7). The experiment in a line: Inhibition of recombinant SIRT6 (unknown origin) using ETDK(Ca)AMC as substrate assessed as reduction in decanoylase activity after 2 hrs in presence of NAD+ by fluorescence assay. A digest of the protocol:
as §1
Turning to `Cc1cc(C)nc(SCC(=O)Nc2ccc(Sc3cccc(C(F)(F)F)c3)cc2)n1`, the inhibition entry was “inactive”.

For a further assay, the target named is NAD-dependent protein deacylase sirtuin-5, mitochondrial (Homo sapiens) (UniProt Q9NXA8). The experiment in a line: Inhibition of recombinant SIRT5 (unknown origin) using ETDK(Ca)AMC as substrate assessed as reduction in decanoylase activity after 2 hrs in presence of NAD+ by fluorescence assay. An outline of the steps:
as §1
For the compound `Cc1cc(C)nc(SCC(=O)Nc2ccc(Sc3cccc(C(F)(F)F)c3)cc2)n1`, the inhibition entry was “inactive”.

For a further assay, the target named is T4, NAD-dependent protein deacetylase sirtuin-2. The experiment in a line: Inhibition of recombinant SIRT2 (unknown origin) using ETDK(Ca)AMC as substrate assessed as reduction in decanoylase activity after 2 hrs in presence of NAD+ by fluorescence assay. An outline of the steps:
as §1
In the case of `Cc1cc(C)nc(SCC(=O)Nc2ccc(Sc3ccccc3)cc2)n1`, the concentration for half-maximal inhibition (IC50) stood at 11.6 µM.

As to `Cc1cc(C)nc(SCC(=O)Nc2ccc(Sc3cccc(C(F)(F)F)c3)cc2)n1`, the IC50 stood at 17.6 µM.
